Laboratory results from ChEMBL document CHEMBL4118224, “Design and Synthesis of a Novel Series of Orally Bioavailable, CNS-Penetrant, Isoform Selective Phosphoinositide 3-Kinase γ (PI3Kγ) Inhibitors with Potential for the Treatment of Multiple Sclerosis (MS)” (J Med Chem, 2018).
The source made the active and inactive calls. No cut-off for these calls is given here.

test system: not listed separately; test: Clearance in iv dosed rat; type: ADME, organism-based; settings: in vivo
Procedure, shortened: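 Rat, dog and monkey PK after dosing; clearance in mL/min/Kg.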

Question: For `COc1cc(-c2ccc3c(c2)CN(c2cccc(CC#N)c2)C3=O)cnc1OC`, which clearance is on record?
Answer: 160 mL/min/kg

Question: With `COc1cc(-c2ccc3c(n2)C(C)(C)N(c2cnn(CC(F)(F)F)c2)C3=O)cnc1OC` as the compound, how does the clearance read?
Answer: 6.3 mL/min/kg

Question: With `COc1ccc(-c2ccc3c(c2)CN(c2cccc(CC#N)c2)C3=O)cc1OC` as the compound, how does the clearance read?
Answer: 116 mL/min/kg

Question: For `COc1cc(-c2ccc3c(c2)CN(c2cnn(CC#N)c2)C3=O)cnc1OC`, which clearance is on record?
Answer: 56 mL/min/kg

biological target: T1, Phosphatidylinositol 4,5-bisphosphate 3-kinase catalytic subunit gamma isoform (Homo sapiens, UniProt P48736); test: Inhibition of PI3Kgamma (unknown origin) using PIP2 as substrate after 15 mins in presence of [33P-ATP] by liquid scintillation counting method; settings: not given
T1 sequence (P48736 whole entry, canonical isoform): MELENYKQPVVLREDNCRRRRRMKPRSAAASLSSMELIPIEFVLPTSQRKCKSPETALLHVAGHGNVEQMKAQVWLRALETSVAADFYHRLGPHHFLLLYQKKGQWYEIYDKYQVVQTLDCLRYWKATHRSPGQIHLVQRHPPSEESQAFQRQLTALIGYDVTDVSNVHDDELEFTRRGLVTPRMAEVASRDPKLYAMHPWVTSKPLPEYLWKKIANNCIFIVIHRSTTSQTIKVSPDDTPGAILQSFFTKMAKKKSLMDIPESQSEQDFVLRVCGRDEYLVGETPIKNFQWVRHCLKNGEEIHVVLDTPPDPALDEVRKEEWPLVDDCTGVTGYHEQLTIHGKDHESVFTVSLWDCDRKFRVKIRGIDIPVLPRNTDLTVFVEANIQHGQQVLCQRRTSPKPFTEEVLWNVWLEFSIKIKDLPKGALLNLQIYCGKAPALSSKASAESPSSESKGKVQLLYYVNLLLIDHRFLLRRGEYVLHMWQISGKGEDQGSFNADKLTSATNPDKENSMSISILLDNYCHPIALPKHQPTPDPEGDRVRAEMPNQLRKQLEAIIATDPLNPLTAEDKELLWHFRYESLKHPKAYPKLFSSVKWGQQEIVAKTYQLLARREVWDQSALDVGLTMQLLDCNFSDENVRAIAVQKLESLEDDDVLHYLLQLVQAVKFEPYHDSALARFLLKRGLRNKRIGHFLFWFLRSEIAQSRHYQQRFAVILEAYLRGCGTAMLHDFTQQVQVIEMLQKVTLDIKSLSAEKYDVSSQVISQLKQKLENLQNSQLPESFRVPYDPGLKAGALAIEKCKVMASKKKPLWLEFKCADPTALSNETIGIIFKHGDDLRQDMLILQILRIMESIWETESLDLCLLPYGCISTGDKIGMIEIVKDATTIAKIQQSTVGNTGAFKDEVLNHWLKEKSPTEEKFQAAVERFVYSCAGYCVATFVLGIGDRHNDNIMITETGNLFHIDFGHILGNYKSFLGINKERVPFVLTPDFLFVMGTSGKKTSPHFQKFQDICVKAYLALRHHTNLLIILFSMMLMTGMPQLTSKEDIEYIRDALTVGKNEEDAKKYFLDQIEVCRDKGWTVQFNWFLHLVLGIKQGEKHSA

Question: For `COc1cc(-c2ccc3c(n2)CN(c2cnn(C(C)(C)C#N)c2)C3=O)cnc1OC`, which Ki is on record?
Answer: 28 nM

Question: Which Ki does the source give for `CCn1cc(N2Cc3nc(-c4cnc(OC)c(OC)c4)ccc3C2=O)cn1` here?
Answer: 8 nM

Question: Which Ki does the source give for `COc1cc(-c2ccc3c(n2)CN(c2cn[nH]c2)C3=O)cnc1OC` here?
Answer: 11 nM

Question: For `C#CCn1cc(N2Cc3nc(-c4cnc(OC)c(OC)c4)ccc3C2=O)cn1`, which Ki is on record?
Answer: 9 nM

Question: With `COc1cc(-c2ccc3c(n2)CN(c2cnn(C)c2)C3=O)cnc1OC` as the compound, how does the Ki read?
Answer: 60 nM

Question: For `COc1cc(-c2ccc3c(c2)CN(c2cccc(CC#N)c2)C3=O)cnc1OC`, which Ki is on record?
Answer: 35 nM

Question: With `COc1cc(-c2ccc3c(n2)C(C)(C)N(c2cnn(CC(F)(F)F)c2)C3=O)cnc1OC` as the compound, how does the Ki read?
Answer: 11 nM

Question: Which Ki does the source give for `COc1cc(-c2ccc3c(n2)CN(c2cnn(CC(F)(F)F)c2)C3=O)cnc1OC` here?
Answer: 4 nM

Question: With `COc1cc(-c2ccc3c(n2)CN(c2cnn(CC(F)F)c2)C3=O)cnc1OC` as the compound, how does the Ki read?
Answer: 9 nM

Question: With `COc1ccc(-c2ccc3c(c2)CN(c2cccc(CC#N)c2)C3=O)cc1OC` as the compound, how does the Ki read?
Answer: 160 nM

Question: For `COc1cc(-c2ccc3c(c2)CN(c2cnn(CC#N)c2)C3=O)cnc1OC`, which Ki is on record?
Answer: 6 nM

Question: With `COc1cc(-c2ccc3c(n2)CN(c2cnn(CC#N)c2)C3=O)cnc1OC` as the compound, how does the Ki read?
Answer: 3 to 4 nM

Question: Which Ki does the source give for `COc1cc(-c2ccc3c(n2)CN(c2cnn(CCC#N)c2)C3=O)cnc1OC` here?
Answer: 20 nM

biological target: Phosphatidylinositol-4,5-bisphosphate 3-kinase, catalytic subunit gamma (Rattus norvegicus, UniProt D3ZFJ0); test: Inhibition of PI3Kgamma in rat spleenocytes assessed as inhibition of MCP1-induced Akt phosphorylation at […] residue preincubated for 1 hr followed by MCP1 stimulation for 3 mins by FACS analysis; type: cell-based; settings: not given
Sequence (D3ZFJ0 whole entry): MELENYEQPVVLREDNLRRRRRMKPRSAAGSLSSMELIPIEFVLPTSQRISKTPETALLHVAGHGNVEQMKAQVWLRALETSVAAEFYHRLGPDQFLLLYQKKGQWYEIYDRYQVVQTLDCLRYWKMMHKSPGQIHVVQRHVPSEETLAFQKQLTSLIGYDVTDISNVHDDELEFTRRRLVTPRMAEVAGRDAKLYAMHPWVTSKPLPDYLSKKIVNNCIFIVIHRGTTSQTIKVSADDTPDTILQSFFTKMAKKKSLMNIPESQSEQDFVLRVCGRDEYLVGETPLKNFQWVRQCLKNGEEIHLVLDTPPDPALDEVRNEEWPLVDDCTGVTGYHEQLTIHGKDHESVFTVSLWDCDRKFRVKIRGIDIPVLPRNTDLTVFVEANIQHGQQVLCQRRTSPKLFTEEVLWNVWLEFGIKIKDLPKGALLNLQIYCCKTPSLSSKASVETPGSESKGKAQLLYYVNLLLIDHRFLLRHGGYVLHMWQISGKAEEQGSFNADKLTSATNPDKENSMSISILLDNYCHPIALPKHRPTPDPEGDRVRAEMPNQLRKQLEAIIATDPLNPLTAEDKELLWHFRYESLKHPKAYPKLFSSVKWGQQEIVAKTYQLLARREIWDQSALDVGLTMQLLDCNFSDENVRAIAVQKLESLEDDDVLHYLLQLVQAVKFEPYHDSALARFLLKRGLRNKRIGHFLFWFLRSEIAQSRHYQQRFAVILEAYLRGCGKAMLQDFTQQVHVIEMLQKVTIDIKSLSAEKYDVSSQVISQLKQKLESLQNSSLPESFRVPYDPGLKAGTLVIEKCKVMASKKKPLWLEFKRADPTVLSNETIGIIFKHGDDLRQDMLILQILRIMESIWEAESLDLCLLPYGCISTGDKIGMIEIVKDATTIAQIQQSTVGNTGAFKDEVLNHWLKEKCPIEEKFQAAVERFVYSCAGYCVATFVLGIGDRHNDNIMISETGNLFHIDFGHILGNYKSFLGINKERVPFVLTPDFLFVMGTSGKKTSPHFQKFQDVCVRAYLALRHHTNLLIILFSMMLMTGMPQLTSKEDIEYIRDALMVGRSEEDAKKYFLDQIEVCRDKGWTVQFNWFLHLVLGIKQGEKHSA
Procedure, shortened: (§1)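 Akt phosphorylation was induced by MCP-1 in THP-1 cells or in splenocytes.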

Question: Which IC50 does the source give for `COc1cc(-c2ccc3c(n2)[C@@H](C)N(c2cnn(CC(F)(F)F)c2)C3=O)cnc1OC` here?
Answer: 210 nM

test system: not listed separately; test: Intrinsic clearance in rat hepatocytes assessed per million cells; type: ADME, cell-based, Hepatocyte; settings: read-out: CLH
Procedure, shortened: (§2)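 Intrinsic clearance in rat, dog, monkey and human hepatocytes; units µL/min/M cells.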

Question: With `COc1cc(-c2ccc3c(c2)CN(c2cccc(CC#N)c2)C3=O)cnc1OC` as the compound, how does the hepatocyte CLint read?
Answer: 88 µL/min/1e6 cells

Question: With `COc1ccc(-c2ccc3c(c2)CN(c2cccc(CC#N)c2)C3=O)cc1OC` as the compound, how does the hepatocyte CLint read?
Answer: 111 µL/min/1e6 cells

biological target: T1, Phosphatidylinositol 4,5-bisphosphate 3-kinase catalytic subunit gamma isoform; test: Inhibition of PI3Kgamma in human THP1 cells assessed as inhibition of MCP1-induced Akt phosphorylation at […] residue preincubated for 1 hr followed by MCP1 stimulation for 3 mins by FACS analysis; type: cell-based; settings: not given; procedure, shortened: as §1

Question: With `COc1cc(-c2ccc3c(n2)C(C)(C)N(c2cnn(CC(F)(F)F)c2)C3=O)cnc1OC` as the compound, how does the IC50 read?
Answer: 340 nM

Question: Which IC50 does the source give for `COc1cc(-c2ccc3c(n2)CN(c2cnn(CC(F)(F)F)c2)C3=O)cnc1OC` here?
Answer: 280 nM

species on record: Homo sapiens; test: Selectivity ratio of Ki for PI3Kalpha (unknown origin) to Ki for PI3Kgamma (unknown origin); settings: not given

Question: For `COc1cc(-c2ccc3c(n2)CN(c2cnn(C(C)(C)C#N)c2)C3=O)cnc1OC`, which Ratio Ki is on record?
Answer: 15

Question: With `CCn1cc(N2Cc3nc(-c4cnc(OC)c(OC)c4)ccc3C2=O)cn1` as the compound, how does the Ratio Ki read?
Answer: 25

Question: Which Ratio Ki does the source give for `COc1cc(-c2ccc3c(n2)CN(c2cn[nH]c2)C3=O)cnc1OC` here?
Answer: 34

Question: With `C#CCn1cc(N2Cc3nc(-c4cnc(OC)c(OC)c4)ccc3C2=O)cn1` as the compound, how does the Ratio Ki read?
Answer: 11

Question: With `COc1cc(-c2ccc3c(n2)CN(c2cnn(C)c2)C3=O)cnc1OC` as the compound, how does the Ratio Ki read?
Answer: 5

Question: Which Ratio Ki does the source give for `COc1cc(-c2ccc3c(c2)CN(c2cccc(CC#N)c2)C3=O)cnc1OC` here?
Answer: 40

Question: Which Ratio Ki does the source give for `COc1cc(-c2ccc3c(n2)C(C)(C)N(c2cnn(CC(F)(F)F)c2)C3=O)cnc1OC` here?
Answer: 33

Question: For `COc1cc(-c2ccc3c(n2)CN(c2cnn(CC(F)F)c2)C3=O)cnc1OC`, which Ratio Ki is on record?
Answer: 22

Question: Which Ratio Ki does the source give for `COc1ccc(-c2ccc3c(c2)CN(c2cccc(CC#N)c2)C3=O)cc1OC` here?
Answer: > 25

Question: With `COc1cc(-c2ccc3c(c2)CN(c2cnn(CC#N)c2)C3=O)cnc1OC` as the compound, how does the Ratio Ki read?
Answer: 51

Question: Which Ratio Ki does the source give for `COc1cc(-c2ccc3c(n2)CN(c2cnn(CCC#N)c2)C3=O)cnc1OC` here?
Answer: 11

test system: Mus musculus; test: Anti-inflammatory activity in MOG (35 to 55 residues)-induced EAE C57BL/6 mouse model assessed as inhibition of development of clinical symptoms at 1 mg/kg, po qd measured on day 8 post MOG (35 to 55 residues) immunization; type: functional, organism-based; settings: not given

Question: For `CCCCCCCCc1ccc(CCC(N)(CO)CO)cc1`, which Activity is on record?
Answer: Active

test system: not listed separately; test: Half life in iv dosed rat; type: ADME, organism-based; settings: in vivo

Question: For `COc1cc(-c2ccc3c(n2)C(C)(C)N(c2cnn(CC(F)(F)F)c2)C3=O)cnc1OC`, which half-life is on record?
Answer: 6.6 h

test system: not listed separately; test: Lipophilicity, log D of the compound at pH 7.4; type: physicochemical; settings: buffer

Question: Which logD does the source give for `COc1ccc(-c2ccc3c(c2)CN(c2cccc(CC#N)c2)C3=O)cc1OC` here?
Answer: 4.1

test system: not listed separately; test: Intrinsic clearance in human hepatocytes assessed per million cells; type: ADME, cell-based, Hepatocyte; settings: read-out: CLH; procedure, shortened: as §2

Question: With `COc1cc(-c2ccc3c(c2)CN(c2cccc(CC#N)c2)C3=O)cnc1OC` as the compound, how does the hepatocyte CLint read?
Answer: 30 µL/min/1e6 cells

Question: Which hepatocyte CLint does the source give for `COc1ccc(-c2ccc3c(c2)CN(c2cccc(CC#N)c2)C3=O)cc1OC` here?
Answer: 26 µL/min/1e6 cells

species on record: Homo sapiens; test: Selectivity ratio of Ki for PI3Kbeta (unknown origin) to Ki for PI3Kgamma (unknown origin); settings: not given

Question: For `COc1cc(-c2ccc3c(n2)CN(c2cnn(C(C)(C)C#N)c2)C3=O)cnc1OC`, which Ratio Ki is on record?
Answer: 25

Question: Which Ratio Ki does the source give for `CCn1cc(N2Cc3nc(-c4cnc(OC)c(OC)c4)ccc3C2=O)cn1` here?
Answer: 39

Question: Which Ratio Ki does the source give for `COc1cc(-c2ccc3c(n2)CN(c2cn[nH]c2)C3=O)cnc1OC` here?
Answer: 32

Question: For `C#CCn1cc(N2Cc3nc(-c4cnc(OC)c(OC)c4)ccc3C2=O)cn1`, which Ratio Ki is on record?
Answer: 25

Question: For `COc1cc(-c2ccc3c(n2)CN(c2cnn(C)c2)C3=O)cnc1OC`, which Ratio Ki is on record?
Answer: 9

Question: With `COc1cc(-c2ccc3c(c2)CN(c2cccc(CC#N)c2)C3=O)cnc1OC` as the compound, how does the Ratio Ki read?
Answer: 11

Question: For `COc1cc(-c2ccc3c(n2)C(C)(C)N(c2cnn(CC(F)(F)F)c2)C3=O)cnc1OC`, which Ratio Ki is on record?
Answer: 12

Question: With `COc1cc(-c2ccc3c(n2)CN(c2cnn(CC(F)F)c2)C3=O)cnc1OC` as the compound, how does the Ratio Ki read?
Answer: 12

Question: For `COc1ccc(-c2ccc3c(c2)CN(c2cccc(CC#N)c2)C3=O)cc1OC`, which Ratio Ki is on record?
Answer: > 25

Question: For `COc1cc(-c2ccc3c(c2)CN(c2cnn(CC#N)c2)C3=O)cnc1OC`, which Ratio Ki is on record?
Answer: 27

Question: Which Ratio Ki does the source give for `COc1cc(-c2ccc3c(n2)CN(c2cnn(CCC#N)c2)C3=O)cnc1OC` here?
Answer: 10

test system: MDR1; test: Efflux ratio of permeability from basolateral to apical over apical to basolateral side in MDCK cells harboring MDR1; type: ADME, cell-based, Canis lupus familiaris; settings: dog
Procedure, shortened: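 MDR1-MDCK monolayers; bidirectional transport. A-B permeability in x10-6 cm/s; efflux taken as the B-A/A-B ratio.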

Question: With `COc1cc(-c2ccc3c(n2)CN(c2cnn(C)c2)C3=O)cnc1OC` as the compound, how does the efflux ratio read?
Answer: 2.5

test system: Mus musculus; test: Anti-inflammatory activity in MOG (35 to 55 residues)-induced EAE C57BL/6 mouse model assessed as inhibition of development of clinical symptoms at 3 to 30 mg/kg, po bid […]; type: functional, organism-based; settings: not given
Procedure, shortened: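 C57BL6 mice immunized with myelin oligodendrocyte glycoprotein in complete Freund's adjuvant containing Mycobacterium tuberculosis. Oral dosing BID at 3, 10 and 30 mg/Kg began at a clinical score of 0.5-1. Vehicle and positive-control groups were run alongside. Read-out: clinical EAE score plotted against time after onset.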

Question: With `COc1cc(-c2ccc3c(n2)[C@@H](C)N(c2cnn(CC(F)(F)F)c2)C3=O)cnc1OC` as the compound, how does the Activity read?
Answer: Active

species on record: Homo sapiens; test: Selectivity ratio of Ki for PI3Kdelta (unknown origin) to Ki for PI3Kgamma (unknown origin); settings: not given

Question: With `COc1cc(-c2ccc3c(n2)CN(c2cnn(C(C)(C)C#N)c2)C3=O)cnc1OC` as the compound, how does the Ratio Ki read?
Answer: 10

Question: With `CCn1cc(N2Cc3nc(-c4cnc(OC)c(OC)c4)ccc3C2=O)cn1` as the compound, how does the Ratio Ki read?
Answer: 14

Question: With `COc1cc(-c2ccc3c(n2)CN(c2cn[nH]c2)C3=O)cnc1OC` as the compound, how does the Ratio Ki read?
Answer: 42

Question: For `C#CCn1cc(N2Cc3nc(-c4cnc(OC)c(OC)c4)ccc3C2=O)cn1`, which Ratio Ki is on record?
Answer: 12

Question: Which Ratio Ki does the source give for `COc1cc(-c2ccc3c(n2)CN(c2cnn(C)c2)C3=O)cnc1OC` here?
Answer: 3

Question: Which Ratio Ki does the source give for `COc1cc(-c2ccc3c(c2)CN(c2cccc(CC#N)c2)C3=O)cnc1OC` here?
Answer: 16

Question: With `COc1cc(-c2ccc3c(n2)C(C)(C)N(c2cnn(CC(F)(F)F)c2)C3=O)cnc1OC` as the compound, how does the Ratio Ki read?
Answer: 10

Question: For `COc1cc(-c2ccc3c(n2)CN(c2cnn(CC(F)F)c2)C3=O)cnc1OC`, which Ratio Ki is on record?
Answer: 5

Question: Which Ratio Ki does the source give for `COc1ccc(-c2ccc3c(c2)CN(c2cccc(CC#N)c2)C3=O)cc1OC` here?
Answer: 7

Question: Which Ratio Ki does the source give for `COc1cc(-c2ccc3c(c2)CN(c2cnn(CC#N)c2)C3=O)cnc1OC` here?
Answer: 17

Question: For `COc1cc(-c2ccc3c(n2)CN(c2cnn(CCC#N)c2)C3=O)cnc1OC`, which Ratio Ki is on record?
Answer: 4
